Measurements as given in ChEMBL document CHEMBL4002589, “Tri- and Tetrasubstituted Pyridinylimidazoles as Covalent Inhibitors of c-Jun N-Terminal Kinase 3” (J Med Chem, 2017).
Active and inactive are the calls of the source. The rule behind the calls is not given here.

Tests used:
[1] = biological target: Mitogen-activated protein kinase 14 (Homo sapiens, UniProt Q16539); assay: Inhibition of GST-His tagged human p38alpha expressed in Escherichia coli assessed as reduction in ATF2 phosphorylation measured after 60 mins by ELISA
Chain of Mitogen-activated protein kinase 14 (Q16539 whole entry): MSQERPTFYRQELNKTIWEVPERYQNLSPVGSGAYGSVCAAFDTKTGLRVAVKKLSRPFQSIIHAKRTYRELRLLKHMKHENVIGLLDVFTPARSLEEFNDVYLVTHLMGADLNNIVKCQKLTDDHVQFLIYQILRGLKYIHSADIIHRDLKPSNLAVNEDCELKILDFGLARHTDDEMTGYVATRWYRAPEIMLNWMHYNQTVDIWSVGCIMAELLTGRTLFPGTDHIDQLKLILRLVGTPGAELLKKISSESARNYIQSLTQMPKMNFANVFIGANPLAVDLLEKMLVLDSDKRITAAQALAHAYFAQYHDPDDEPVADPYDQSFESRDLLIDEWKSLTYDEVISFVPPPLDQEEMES
How it was run: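 ELISA kinase assays run in parallel for JNK3 and p38α, with 60 min incubation. IC50 values are the mean of three experiments.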

[2] = biological target: Mitogen-activated protein kinase 10 (Homo sapiens, UniProt P53779); assay: Inhibition of recombinant 6x-His-tagged JNK3 (39 to 402 residues) (unknown origin) expressed in Escherichia coli BL21(DE3) assessed as reduction in ATF2 phosphorylation measured after 50 mins by ELISA
Chain of Mitogen-activated protein kinase 10 (P53779 whole entry, the tested form may be a part): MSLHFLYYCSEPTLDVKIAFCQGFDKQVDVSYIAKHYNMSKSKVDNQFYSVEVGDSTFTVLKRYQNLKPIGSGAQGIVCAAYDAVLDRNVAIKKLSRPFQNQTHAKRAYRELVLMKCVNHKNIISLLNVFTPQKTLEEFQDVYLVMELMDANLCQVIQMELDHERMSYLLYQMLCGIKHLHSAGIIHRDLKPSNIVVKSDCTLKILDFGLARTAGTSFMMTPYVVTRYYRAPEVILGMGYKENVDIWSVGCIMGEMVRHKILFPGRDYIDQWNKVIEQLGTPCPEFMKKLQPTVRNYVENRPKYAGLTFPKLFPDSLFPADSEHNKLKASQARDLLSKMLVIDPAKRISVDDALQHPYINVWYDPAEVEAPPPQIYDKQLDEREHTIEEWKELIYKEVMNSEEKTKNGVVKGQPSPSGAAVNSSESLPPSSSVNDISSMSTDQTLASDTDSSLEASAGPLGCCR

[3] = test system: Mitogen-activated protein kinase 10 (Homo sapiens), P53779 [C154A]; assay: Covalent binding affinity to JNK3 C154A mutant (unknown origin) at 5 molar excess after 1 hr by LC-muESI-QTOF mass spectrometry
Chain of Mitogen-activated protein kinase 10 (Homo sapiens), P53779 [C154A] (P53779 whole entry C154A): as the sequence (P53779 whole entry, the tested form may be a part) above, with C154A counted along it
How it was run: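 Intact-protein mass spectrometry with a JNK3 mutant carrying Cys-154→Ala. Inhibitor is incubated with the protein. Unbound and reversibly bound ligand are removed by chromatography and by a high declustering potential before ionization. The protein is then analysed by LC-µESI-QTOF to look for a mass shift from a covalent adduct.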

[4] = biological target: MAP kinase-activated protein kinase 2 (Homo sapiens) (UniProt P49137); assay: Inhibition of human MAPKAPK2 expressed in Sf9 cells assessed as residual activity at 0.5 uM relative to control
Chain of MAP kinase-activated protein kinase 2 (Homo sapiens) (P49137 whole entry, looked up): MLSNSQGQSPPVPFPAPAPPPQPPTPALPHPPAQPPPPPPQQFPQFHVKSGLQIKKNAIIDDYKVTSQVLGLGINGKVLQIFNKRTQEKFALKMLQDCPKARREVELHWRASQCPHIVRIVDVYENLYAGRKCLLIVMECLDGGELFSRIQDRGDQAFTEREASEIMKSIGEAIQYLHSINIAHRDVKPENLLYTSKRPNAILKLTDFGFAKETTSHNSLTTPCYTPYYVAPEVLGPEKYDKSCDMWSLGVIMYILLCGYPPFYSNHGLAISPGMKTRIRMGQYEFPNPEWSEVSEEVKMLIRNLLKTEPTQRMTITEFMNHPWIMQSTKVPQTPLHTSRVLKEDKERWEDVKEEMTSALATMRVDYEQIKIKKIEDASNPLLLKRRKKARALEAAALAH
How it was run: (§1)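 Each inhibitor is tested at a single concentration, 1 µM or 0.5 µM depending on the compound. Results are reported as residual kinase activity.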

[5] = biological target: Angiopoietin-1 receptor (Homo sapiens) (UniProt Q02763); assay: Inhibition of human wild type C-terminal GST-His-tagged TIE2 expressed in Sf9 cells assessed as residual activity at 0.5 uM relative to control; how it was run: as §1
Chain of Angiopoietin-1 receptor (Homo sapiens) (Q02763 whole entry): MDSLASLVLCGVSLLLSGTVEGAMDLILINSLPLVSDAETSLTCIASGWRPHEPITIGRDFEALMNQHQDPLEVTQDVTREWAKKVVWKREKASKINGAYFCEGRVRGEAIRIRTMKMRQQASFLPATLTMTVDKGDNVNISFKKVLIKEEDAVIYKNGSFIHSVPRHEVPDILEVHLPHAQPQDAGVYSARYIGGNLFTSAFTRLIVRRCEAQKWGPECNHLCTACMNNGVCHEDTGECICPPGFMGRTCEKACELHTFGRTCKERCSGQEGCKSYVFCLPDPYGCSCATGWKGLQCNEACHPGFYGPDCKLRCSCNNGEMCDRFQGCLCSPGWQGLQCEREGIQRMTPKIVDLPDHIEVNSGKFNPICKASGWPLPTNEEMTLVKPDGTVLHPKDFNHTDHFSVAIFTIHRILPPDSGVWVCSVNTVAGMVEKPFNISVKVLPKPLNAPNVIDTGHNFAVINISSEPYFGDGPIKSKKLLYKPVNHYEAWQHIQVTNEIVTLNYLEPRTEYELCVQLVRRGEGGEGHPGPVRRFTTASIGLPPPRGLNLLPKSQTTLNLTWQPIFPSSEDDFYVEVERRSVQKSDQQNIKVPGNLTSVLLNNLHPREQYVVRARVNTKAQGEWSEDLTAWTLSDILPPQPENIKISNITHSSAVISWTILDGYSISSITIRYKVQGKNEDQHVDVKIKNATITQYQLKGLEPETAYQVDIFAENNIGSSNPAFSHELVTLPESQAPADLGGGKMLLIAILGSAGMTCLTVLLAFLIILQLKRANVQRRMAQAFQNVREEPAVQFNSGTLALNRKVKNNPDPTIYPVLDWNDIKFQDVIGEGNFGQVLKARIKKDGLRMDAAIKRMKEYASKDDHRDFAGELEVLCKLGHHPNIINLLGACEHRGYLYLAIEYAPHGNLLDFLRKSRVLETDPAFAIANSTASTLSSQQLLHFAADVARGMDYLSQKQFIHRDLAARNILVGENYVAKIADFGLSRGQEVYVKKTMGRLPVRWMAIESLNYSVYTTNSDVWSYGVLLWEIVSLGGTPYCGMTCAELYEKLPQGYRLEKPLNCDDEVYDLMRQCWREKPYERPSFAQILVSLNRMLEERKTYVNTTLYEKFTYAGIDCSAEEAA

[6] = Drug metabolism in human liver microsomes at 100 uM preincubated with NADPH regenerating system for 5 mins followed by addition of liver microsomes measured after 180 mins by LC-MS analysis; type: ADME, microsome; details: read-out: Drug metabolism
[7] = biological target: Casein kinase I isoform delta (Homo sapiens) (UniProt P48730); assay: Inhibition of CK1 delta (unknown origin) assessed as residual activity at 0.5 uM; how it was run: as §1
Chain of Casein kinase I isoform delta (Homo sapiens) (P48730 whole entry, looked up, canonical isoform): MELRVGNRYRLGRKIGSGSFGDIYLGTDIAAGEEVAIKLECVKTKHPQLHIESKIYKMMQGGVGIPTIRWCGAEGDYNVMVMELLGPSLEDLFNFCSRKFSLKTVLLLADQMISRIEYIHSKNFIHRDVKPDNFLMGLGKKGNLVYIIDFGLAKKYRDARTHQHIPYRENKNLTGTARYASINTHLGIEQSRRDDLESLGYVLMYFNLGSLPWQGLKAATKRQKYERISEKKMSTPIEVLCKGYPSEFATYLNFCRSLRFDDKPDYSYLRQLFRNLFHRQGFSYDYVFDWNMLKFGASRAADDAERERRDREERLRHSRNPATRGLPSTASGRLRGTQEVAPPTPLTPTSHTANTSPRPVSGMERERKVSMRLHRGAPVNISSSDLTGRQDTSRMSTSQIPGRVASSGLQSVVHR

[8] = Glutathione reactivity at 10 uM after 54 mins in presence of 5 mM GSH by HPLC method
How it was run: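 Test compound (10 µM) is incubated with glutathione (5 mM) under conditions like those of the kinase activity assay (max. concentration 10 µM, 54 min, 37°C).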

Row | IC50 [1] | IC50 [2] | SMILES | other results
1 | 38 nM | 17 nM | CCC(=O)Nc1cccc(C(=O)Nc2ccc(Nc3cc(-c4c(-c5ccc(F)cc5)nc(SC)n4C)ccn3)cc2)c1C | 
2 | 17 nM | 27 nM | CCC(=O)Nc1ccc(C(=O)Nc2ccc(Nc3cc(-c4c(-c5ccc(F)cc5)nc(SC)n4C)ccn3)cc2)cc1 | 
3 | 100 nM | 3 nM | C=CC(=O)Nc1cccc(C(=O)Nc2cccc(Nc3cc(-c4c(-c5ccc(F)cc5)nc(SC)n4C)ccn3)c2)c1C | 
4 | 17 nM | 24 nM | CSc1nc(-c2ccc(F)cc2)c(-c2ccnc(Nc3ccc(N)cc3)c2)[nH]1 | 
5 | 22 nM | 25 nM | CCC(=O)Nc1ccc(C(=O)Nc2ccc(Nc3cc(-c4c(-c5ccc(F)cc5)nc(SC)n4C)ccn3)c(C)c2)cc1 | 
6 | 47 nM | 10 nM | C=CC(=O)Nc1ccc(C(=O)Nc2ccc(Nc3cc(-c4c(-c5ccc(F)cc5)nc(SC)n4C)ccn3)cc2)cc1 | Activity [3]: inactive
7 | 126 nM | 23 nM | CCC(=O)Nc1cccc(C(=O)Nc2ccc(Nc3cc(-c4c(-c5ccc(F)cc5)nc(SC)n4C)ccn3)cc2)c1 | 
8 | 26 nM | 4 nM | C=CC(=O)Nc1ccc(C(=O)Nc2cccc(Nc3cc(-c4c(-c5ccc(F)cc5)nc(SC)n4C)ccn3)c2)cc1 | 
9 | 149 nM | 30 nM | CSc1nc(-c2ccc(F)cc2)c(-c2ccnc(Nc3ccc(NC(=O)c4cccc(N)c4)cc3)c2)n1C | 
10 | 0.8 nM | 0.6 nM | C=CC(=O)Nc1cccc(C(=O)Nc2ccc(Nc3cc(-c4[nH]c(SC)nc4-c4ccc(F)cc4)ccn3)cc2)c1 | 
11 | 5920 nM | 200 nM | C=CC(=O)Nc1ccc(C(=O)Nc2ccc(Nc3cc(-c4[nH]c(SC)nc4C)ccn3)cc2)cc1 | 
12 | 217 nM | 3 nM | C=CC(=O)Nc1cccc(C(=O)Nc2cccc(Nc3cc(-c4c(-c5ccc(F)cc5)nc(SC)n4C)ccn3)c2)c1 | 
13 | 241 nM | 175 nM | CCC(=O)Nc1cccc(C(=O)Nc2cccc(Nc3cc(-c4c(-c5ccc(F)cc5)nc(SC)n4C)ccn3)c2)c1 | 
14 | > 10000 nM | 253 nM | CCC(=O)Nc1cccc(C(=O)Nc2ccc(Nc3cc(-c4[nH]c(SC)nc4C)ccn3)cc2)c1 | 
15 | 3 nM | 2 nM | C=CC(=O)Nc1cccc(C(=O)Nc2ccc(Nc3cc(-c4c(-c5ccc(F)cc5)nc(SC)n4C)ccn3)c(C)c2)c1 | 
16 | 35 nM | 8 nM | C=CC(=O)Nc1ccc(C(=O)Nc2ccc(Nc3cc(-c4c(-c5ccc(F)cc5)nc(SC)n4C)ccn3)c(C)c2)cc1 | 
17 | 3 nM | 3 nM | C=CC(=O)Nc1ccc(C(=O)Nc2ccc(Nc3cc(-c4[nH]c(SC)nc4-c4ccc(F)cc4)ccn3)cc2)cc1 | 
18 | 4 nM | 2 nM | CCC(=O)Nc1cccc(C(=O)Nc2ccc(Nc3cc(-c4[nH]c(SC)nc4-c4ccc(F)cc4)ccn3)cc2)c1 | 
19 | 2 nM | 2 nM | C=CC(=O)Nc1cccc(C(=O)Nc2ccc(Nc3cc(-c4c(-c5ccc(F)cc5)nc(SC)n4C)ccn3)cc2)c1C | 
20 | 36 nM | 0.3 nM | C=CC(=O)Nc1cccc(C(=O)Nc2ccc(Nc3cc(-c4c(-c5ccc(F)cc5)nc(SC)n4C)ccn3)cc2)c1 | Activity [4]: 30 to 50%; Activity [5]: 30 to 50%; metabolised at 3 h, 100 µM [6]: 13%; Activity [7]: 30 to 50%; Activity [3]: inactive; Drug metabolism [8]: Metabolite detected
